This passage reports IC50 results from article PMC5384874 (Medicinal chemistry (Shariqah (United Arab Emirates)), 2017).

Format in all cases: cell-based, human
One data set relates to A549. Nature of the data set: Cytotoxicity assay, CCK-8 method, A549. To be noted: read-out: IC50, cytotoxicity against A549; A549, CCK-8, 24 h incubation. Put shortly: (§1)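 Cells grown in RPMI with 10% fetal bovine serum, penicillin (100 U/mL) and streptomycin (50 μg/mL), seeded in 96-well plates at […]. Test compound added at increasing concentrations; untreated cells as control. Incubated 24 h at 37 °C, 5% CO2, humidified. CCK-8 added, 2 h at 37 °C, read with europium detection protocol. IC50 versus DMSO-treated wells by logit method, at least three independent tests.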
On the technique in general: Formazan colour is commonly taken as a measure of viable cells.

For a further data set, the system named is MCF-7. The experiment in a line: Cytotoxicity assay, CCK-8 method, MCF-7. To be noted: read-out: IC50, cytotoxicity against MCF-7; MCF-7, CCK-8, 24 h incubation. Put shortly: as §1
For a further data set, the system named is HeLa. Nature of the data set: Cytotoxicity assay, CCK-8 method, HeLa. To be noted: read-out: IC50, cytotoxicity against HeLa, CCK-8, 24 h incubation. Put shortly:
as §1

With phylactones F/G [5/6], the IC50 (commonly the point on the concentration scale where inhibition reaches its midpoint) with A549 turned out to be 7.8 µM; in the data set on MCF-7, 5.2 µM; in the data set with HeLa, 9.6 µM.
